Test results as given in ChEMBL document CHEMBL3045565, “Microwave synthesis, characterization and bio-efficacy evaluation of novel chalcone based 6-carbethoxy-2-cyclohexen-1-one and 2H-indazol-3-ol derivatives” (Eur J Med Chem, 2013).
In brackets after ≈: the same amount, converted by molar mass.

Legend:
Assay type in all cases: functional
Klebsiella pneumoniae [1] = assay: Antibacterial activity against Klebsiella pneumoniae MTCC 7028 assessed as growth inhibition at 25 ug/disk after 24 hr by disk diffusion method; conditions: MTCC 7028, 24 h, read-out: DIZ
Xanthomonas oryzae [2] = assay: Antibacterial activity against Xanthomonas oryzae ITCC B-47 assessed as as growth inhibition at 25 ug/disk after 24 hr by disk diffusion method; conditions: ITCC B-47, 24 h, read-out: DIZ
Bacillus thuringiensis [3] = assay: Antibacterial activity against Bacillus thuringiensis MTCC 6941 assessed as growth inhibition at 25 ug/disk after 24 hr by disk diffusion method; conditions: MTCC 6941, 24 h, read-out: DIZ
Pseudomonas aeruginosa [4] = assay: Antibacterial activity against Pseudomonas aeruginosa MTCC 2581 assessed as growth inhibition at 25 ug/disk after 24 hr by disk diffusion method; conditions: MTCC 2581, 24 h, read-out: DIZ
Dickeya chrysanthemi [5] = assay: Antibacterial activity against Erwinia chrysanthemi ITCC B-40 assessed as as growth inhibition at 25 ug/disk after 24 hr by disk diffusion method; conditions: ITCC B-40, 24 h, read-out: DIZ
Bacillus pumilus [6] = assay: Antibacterial activity against Bacillus pumilus MTCC 2466 assessed as growth inhibition at 25 ug/disk after 24 hr by disk diffusion method; conditions: MTCC 2466, 24 h, read-out: DIZ
Staphylococcus aureus [7] = assay: Antibacterial activity against Staphylococcus aureus MTCC 3160 assessed as growth inhibition at 25 ug/disk after 24 hr by disk diffusion method; conditions: MTCC 3160, 24 h, read-out: DIZ
[8] = system: Radical scavenging activity; assay: Antioxidant activity assessed as DPPH free radical scavenging activity at 100 ug/mL after 20 min by UV-Vis spectrophotometric analysis
In short: (§1)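 DPPH radical scavenging: samples were held at room temperature for 20 min in the dark, and absorbance was read at 517 nm. The control contained DMSO without compound, and methanol was used for baseline correction. Scavenging percentage was calculated from the absorbances.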

Rhizoctonia solani = assay: Antifungal activity against Rhizoctonia solani ITCC 5563 by food poisoning method
In short: (§2)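 Poisoned food technique on PDA at several concentrations. A 5 mm mycelial plug from the growing edge of a 2-week-old colony was placed inoculum-side down at the plate centre. Plates incubated at 27 °C until control growth was nearly complete. Colony diameter measured, percent inhibition calculated against control, LC50 derived. Four replicates per treatment.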

[9] = system: Radical scavenging activity; assay: Antioxidant activity assessed as DPPH free radical scavenging activity at 80 ug/mL after 20 min by UV-Vis spectrophotometric analysis; in short: as §1
Staphylococcus aureus [10] = assay: Antibacterial activity against Staphylococcus aureus MTCC 3160 assessed as growth inhibition at 100 ug/disk after 24 hr by disk diffusion method; conditions: MTCC 3160, 24 h, read-out: DIZ
In short: (§3)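 Disk diffusion on nutrient agar. Strains kept on NA slants at 37 °C and subcultured in nutrient broth before testing. A log-phase culture was spread on solidified medium, and sterile disks were loaded with compound from DMSO stock. DMSO served as control, with commercial antibiotics for reference. Plates ran 24 h at 37 °C, and inhibition zones (mm) were read in quadruplicate.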

[11] = system: Radical scavenging activity; assay: Antioxidant activity assessed as DPPH free radical scavenging activity at 20 ug/mL after 20 min by UV-Vis spectrophotometric analysis; in short: as §1
Klebsiella pneumoniae [12] = assay: Antibacterial activity against Klebsiella pneumoniae MTCC 7028 assessed as growth inhibition at 100 ug/disk after 24 hr by disk diffusion method; conditions: MTCC 7028, 24 h, read-out: DIZ; in short: as §3
[13] = system: Radical scavenging activity; assay: Antioxidant activity assessed as DPPH free radical scavenging activity at 10 ug/mL after 20 min by UV-Vis spectrophotometric analysis; in short: as §1
Bacillus thuringiensis [14] = assay: Antibacterial activity against Bacillus thuringiensis MTCC 6941 assessed as growth inhibition at 100 ug/disk after 24 hr by disk diffusion method; conditions: MTCC 6941, 24 h, read-out: DIZ; in short: as §3
Athelia rolfsii = assay: Antifungal activity against Athelia rolfsii ITCC 6181 by food poisoning method; conditions: Agroathelia rolfsii; in short: as §2
[15] = system: Radical scavenging activity; assay: Antioxidant activity assessed as DPPH free radical scavenging activity at 500 ug/mL after 20 min by UV-Vis spectrophotometric analysis; in short: as §1
Dickeya chrysanthemi [16] = assay: Antibacterial activity against Erwinia chrysanthemi ITCC B-40 assessed as as growth inhibition at 100 ug/disk after 24 hr by disk diffusion method; conditions: ITCC B-40, 24 h, read-out: DIZ; in short: as §3
[17] = system: Radical scavenging activity; assay: Antioxidant activity assessed as DPPH free radical scavenging activity at 40 ug/mL after 20 min by UV-Vis spectrophotometric analysis; in short: as §1
[18] = system: Radical scavenging activity; assay: Antioxidant activity assessed as DPPH free radical scavenging activity at 200 ug/mL after 20 min by UV-Vis spectrophotometric analysis; in short: as §1
Pseudomonas aeruginosa [19] = assay: Antibacterial activity against Pseudomonas aeruginosa MTCC 2581 assessed as growth inhibition at 100 ug/disk after 24 hr by disk diffusion method; conditions: MTCC 2581, 24 h, read-out: DIZ; in short: as §3
Xanthomonas oryzae [20] = assay: Antibacterial activity against Xanthomonas oryzae ITCC B-47 assessed as as growth inhibition at 100 ug/disk after 24 hr by disk diffusion method; conditions: ITCC B-47, 24 h, read-out: DIZ
Klebsiella pneumoniae [21] = assay: Antibacterial activity against Klebsiella pneumoniae MTCC 7028 assessed as growth inhibition after 24 hr by broth dilution method; conditions: MTCC 7028, 24 h
In short: (§4)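 Broth dilution, with streptomycin as the standard. MIC was taken as the lowest concentration giving more than 90% bacterial inhibition.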

[22] = system: Radical scavenging activity; assay: Antioxidant activity assessed as DPPH free radical scavenging activity at 400 ug/mL after 20 min by UV-Vis spectrophotometric analysis; in short: as §1
[23] = system: Radical scavenging activity; assay: Antioxidant activity assessed as DPPH free radical scavenging activity at 300 ug/mL after 20 min by UV-Vis spectrophotometric analysis; in short: as §1
Bacillus pumilus [24] = assay: Antibacterial activity against Bacillus pumilus MTCC 2466 assessed as growth inhibition at 100 ug/disk after 24 hr by disk diffusion method; conditions: MTCC 2466, 24 h, read-out: DIZ; in short: as §3
[25] = system: Radical scavenging activity; assay: Antioxidant activity assessed as DPPH free radical scavenging activity after 20 min by UV-Vis spectrophotometric analysis; set-up: concentration or dose not given beside the values; in short: as §1
[26] = system: Radical scavenging activity; assay: Antioxidant activity assessed as DPPH free radical scavenging activity at 60 ug/mL after 20 min by UV-Vis spectrophotometric analysis; in short: as §1
Dickeya chrysanthemi [27] = assay: Antibacterial activity against Erwinia chrysanthemi ITCC B-40 assessed as as growth inhibition after 24 hr by broth dilution method; conditions: ITCC B-40, 24 h; in short: as §4

| Compound | zone of inhibition at 25 µg/disc (Klebsiella pneumoniae [1]) [mm] | zone of inhibition at 25 µg/disc (Xanthomonas oryzae [2]) [mm] | zone of inhibition at 25 µg/disc (Bacillus thuringiensis [3]) [mm] | zone of inhibition at 25 µg/disc (Pseudomonas aeruginosa [4]) [mm] | zone of inhibition at 25 µg/disc (Dickeya chrysanthemi [5]) [mm] | zone of inhibition at 25 µg/disc (Bacillus pumilus [6]) [mm] | zone of inhibition at 25 µg/disc (Staphylococcus aureus [7]) [mm] | Activity [8] [%] | LC50 (Rhizoctonia solani) [µg/mL] | Activity [9] [%] | zone of inhibition at 100 µg/disc (Staphylococcus aureus [10]) [mm] | Activity [11] [%] | zone of inhibition at 100 µg/disc (Klebsiella pneumoniae [12]) [mm] | zone of inhibition at 100 µg/disc (Bacillus thuringiensis [14]) [mm] | LC50 (Athelia rolfsii) [µg/mL] | zone of inhibition at 100 µg/disc (Dickeya chrysanthemi [16]) [mm] | zone of inhibition at 100 µg/disc (Pseudomonas aeruginosa [19]) [mm] | zone of inhibition at 100 µg/disc (Xanthomonas oryzae [20]) [mm] | zone of inhibition at 100 µg/disc (Bacillus pumilus [24]) [mm] | Activity [25] [%] | further results |
| --- | --- | --- | --- | --- | --- | --- | --- | --- | --- | --- | --- | --- | --- | --- | --- | --- | --- | --- | --- | --- | --- |
| CC1(C)S[C@@H]2[C@H](NC(=O)[C@H](N)c3ccccc3)C(=O)N2[C@H]1C(=O)O [AMPICILLIN] | 10 | 5 | 0 | 10 | 20 | 20 | 10 | – | – | – | – | – | – | – | – | – | – | – | – | – | – |
| NC[C@H]1O[C@H](O[C@H]2[C@H](O)[C@@H](O[C@H]3O[C@H](CO)[C@@H](O)[C@H](N)[C@H]3O)[C@H](N)C[C@@H]2N)[C@H](O)[C@@H](O)[C@@H]1O [KANAMYCIN] | 15 | 0 | 15 | 0 | 0 | 0 | 10 | – | – | – | – | – | – | – | – | – | – | – | – | – | – |
| O=c1[nH][nH]c2c1C(c1ccccc1)CC(c1ccc(F)cc1)=C2 (centres undefined) | – | – | – | – | – | – | – | 91 | 669 (≈ 2180 µM) | 89 | 0 | 30.4 | 15 | 0 | 912 (≈ 2980 µM) | 0 | 0 | 0 | 0 | 70.5 | Activity [13]: 23.5%; Activity [15]: 90.8%; Activity [17]: 70.5%; Activity [18]: 92.2%; MIC (Klebsiella pneumoniae [21]): 24.7 µg/mL (≈ 80.6 µM); Activity [22]: 90.8%; Activity [23]: 90.7%; IC50 [25]: 23.71 µg/mL (≈ 77.4 µM); Activity [26]: 86.9% |
| CCOC(=O)C1C(=O)C=C(c2ccc(Cl)cc2)CC1c1ccc(OC)cc1 (centres undefined) | – | – | – | – | – | – | – | – | 58 (≈ 151 µM) | – | 0 | – | 0 | 0 | 372 (≈ 967 µM) | 15 | 0 | 0 | 0 | 4.74 | MIC (Dickeya chrysanthemi [27]): 73.6 µg/mL (≈ 191 µM) |
| CN[C@@H]1[C@H](O[C@H]2[C@H](O[C@H]3[C@H](O)[C@@H](O)[C@H](N=C(N)N)[C@@H](O)[C@@H]3N=C(N)N)O[C@@H](C)[C@]2(O)C=O)O[C@@H](CO)[C@H](O)[C@H]1O [STREPTOMYCIN] | 20 | 20 | 20 | 20 | 20 | 15 | 20 | – | – | – | – | – | – | – | – | – | – | – | – | – | MIC (Dickeya chrysanthemi [27]): 4.6 µg/mL (≈ 7.91 µM); MIC (Klebsiella pneumoniae [21]): 3.1 µg/mL (≈ 5.33 µM) |
| Cc1ccc(C2=Cc3n[nH]c(O)c3C(c3ccc(C)cc3)C2)cc1 (centres undefined) | – | – | – | – | – | – | – | 40.3 | 814 (≈ 2570 µM) | 34.9 | 5 | 4.4 | 0 | 0 | 876 (≈ 2770 µM) | 0 | 10 | 0 | 0 | 18.1 | Activity [13]: 3.4%; Activity [15]: 85.2%; Activity [17]: 18.2%; Activity [18]: 68.1%; Activity [22]: 84.8%; Activity [23]: 80.5%; IC50 [25]: 123.54 µg/mL (≈ 390 µM); Activity [26]: 31.5% |
| COc1ccc(C2CC(c3ccc4c(c3)OCO4)=Cc3n[nH]c(O)c32)cc1 (centres undefined) | – | – | – | – | – | – | – | 90.7 | 643 (≈ 1770 µM) | 89.5 | 0 | 30.4 | 0 | 0 | 897 (≈ 2480 µM) | 0 | 0 | 0 | 0 | 56.1 | Activity [13]: 19%; Activity [15]: 90.1%; Activity [17]: 56.1%; Activity [18]: 91.9%; Activity [22]: 89.9%; Activity [23]: 89.8%; IC50 [25]: 25.2 µg/mL (≈ 69.5 µM); Activity [26]: 84.2% |
| CCOC(=O)C1C(=O)C=C(c2ccccc2)CC1c1ccc(OC)cc1 (centres undefined) | – | – | – | – | – | – | – | – | 116 (≈ 331 µM) | – | 0 | – | 0 | 0 | 347 (≈ 990 µM) | 15 | 0 | 0 | 0 | 2.69 | MIC (Dickeya chrysanthemi [27]): 5.9 µg/mL (≈ 16.8 µM) |
